In ChEMBL document CHEMBL1124956, “Renin inhibitors based on dipeptide analogues. Incorporation of the hydroxyethylene isostere at the P2/P3 sites” (J Med Chem, 1990) one finds IC50 data, which are given here for 20 compounds.

The assay has as its target T1, Renin (Homo sapiens, UniProt P00797).
T1 sequence (P00797 whole entry): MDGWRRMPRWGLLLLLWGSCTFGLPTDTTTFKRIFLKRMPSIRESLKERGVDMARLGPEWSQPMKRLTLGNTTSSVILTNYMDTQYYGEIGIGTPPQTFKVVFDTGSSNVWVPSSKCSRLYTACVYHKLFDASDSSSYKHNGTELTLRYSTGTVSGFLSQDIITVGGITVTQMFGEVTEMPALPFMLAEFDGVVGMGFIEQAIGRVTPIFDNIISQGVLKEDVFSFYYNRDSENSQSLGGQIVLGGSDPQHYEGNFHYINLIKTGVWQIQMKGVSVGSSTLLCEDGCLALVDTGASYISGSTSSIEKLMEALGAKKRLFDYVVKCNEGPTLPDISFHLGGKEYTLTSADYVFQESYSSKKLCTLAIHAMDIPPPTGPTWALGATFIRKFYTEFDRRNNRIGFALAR
Description: In vitro inhibitory activity against human renal renin using radioimmunoassay for angiotensin I production. The method, boiled down:
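Purified human renin enzyme, assayed in maleate buffer at pH 6.0. The remaining conditions follow a previously published protocol.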
Regarding `C=C(C[C@H](O)[C@H](CC1CCCCC1)NC(=O)C(CC(C)C)NC(=O)[C@H](Cc1ccccc1)NC(=O)OC(C)(C)C)C(=O)NCC(C)C` (stereo not given in full), the IC50 (in general, the concentration needed to halve the response being measured) came out at 6 nM.
In the case of `C=C(C[C@H](O)[C@H](CC1CCCCC1)NC(=O)C(CCCCCC)CC(O)[C@H](Cc1ccccc1)NC(=O)OC(C)(C)C)C(=O)NCC(C)C` (stereo not given in full) it was 70 nM.
The compound `C=C(C[C@H](O)[C@H](CC1CCCCC1)NC(=O)C(CC(C)C)CC(O)[C@H](Cc1ccccc1)NC(=O)OC(C)(C)C)C(=O)NCC(C)C` (stereo not given in full) registered a half-maximal inhibitory concentration (IC50) of 25 nM.
As to `C=C(C[C@H](O)[C@H](CC1CCCCC1)NC(=O)[C@H](C)C[C@@H](O)[C@H](Cc1ccccc1)NC(=O)OC(C)(C)C)C(=O)NCC(C)C`, the IC50 came to 20 nM. This IC50 and that of the compound before are within 1.5-fold of each other.
The value for `C=C(C[C@H](O)[C@H](CC1CCCCC1)NC(=O)[C@@H](C)C[C@@H](O)[C@H](Cc1ccccc1)NC(=O)OC(C)(C)C)C(=O)NCC(C)C` was 100 nM.
As to `C=CCCC[C@H](C[C@@H](O)[C@H](Cc1ccccc1)NC(=O)OC(C)(C)C)C(=O)N[C@@H](CC1CCCCC1)[C@@H](O)CC(=C)C(=O)NCC(C)C`, it took 1 nM to reach half-maximal inhibition (IC50).
The value for `C=CCCCC(NC(=O)[C@H](Cc1ccccc1)NC(=O)OC(C)(C)C)C(=O)N[C@@H](CC1CCCCC1)[C@@H](O)CC(=C)C(=O)NCC(C)C` (mixture of isomers) was 18 nM.
In the case of `C=C(C[C@H](O)[C@H](CC1CCCCC1)NC(=O)C(CCCCC)CC(O)[C@H](Cc1ccccc1)NC(=O)OC(C)(C)C)C(=O)NCC(C)C` (stereo not given in full) it was 19 nM; in that of `C=C(C[C@H](O)[C@H](CC1CCCCC1)NC(=O)[C@@H](C[C@@H](O)[C@H](Cc1ccccc1)NC(=O)OC(C)(C)C)Cn1ccnn1)C(=O)NCC(C)C`, 95 nM.
The value for `C=C(C[C@H](O)[C@H](CC1CCCCC1)NC(=O)C(C)CC(O)[C@H](Cc1ccccc1)NC(=O)OC(C)(C)C)C(=O)NCC(C)C` (single isomer, unassigned) was 20 nM; that for `C=C(C[C@H](O)[C@H](CC1CCCCC1)NC(=O)C(C)NC(=O)[C@H](Cc1ccccc1)NC(=O)OC(C)(C)C)C(=O)NCC(C)C` (stereo not given in full) was 10 nM.
With `CC(C)C[C@H](C[C@@H](O)[C@H](Cc1ccccc1)NC(=O)OC(C)(C)C)C(=O)N[C@@H](CC1CCCCC1)[C@@H](O)[C@@H](CO)CC(C)C`, the IC50 is 6 nM.
Turning to `C=CCCCC(C[C@@H](O)[C@H](Cc1ccccc1)NC(=O)OC(C)(C)C)C(=O)N[C@@H](CC1CCCCC1)[C@@H](O)[C@@H](CO)CC(C)C` (stereo not given in full), the IC50 worked out at 12 nM. This IC50 lies about 2-fold higher than the previous one.
In the case of `C=CCCC[C@@H](C[C@@H](O)[C@H](Cc1ccccc1)NC(=O)OC(C)(C)C)C(=O)N[C@@H](CC1CCCCC1)[C@@H](O)CC(=C)C(=O)NCC(C)C` it was 8 nM; in that of `C=C(C[C@H](O)[C@H](CC1CCCCC1)NC[C@H](C)C[C@@H](O)[C@H](Cc1ccccc1)NC(=O)OC(C)(C)C)C(=O)NCC(C)C`, above 10000 nM; in that of `C=C(C[C@H](O)[C@H](CC1CCCCC1)NC(=O)[C@H](C)C[C@H](O)[C@H](Cc1ccccc1)NC(=O)OC(C)(C)C)C(=O)NCC(C)C`, 3000 nM.
In the case of `C=C(C[C@H](O)[C@H](CC1CCCCC1)NC(=O)C(Cc1c[nH]cn1)NC(=O)[C@H](Cc1ccccc1)NC(=O)OC(C)(C)C)C(=O)NCC(C)C` (stereo not given in full) it was 2 nM; in that of `C=C(C[C@H](O)[C@H](CC1CCCCC1)NC(=O)[C@@H](C[C@H](O)[C@H](Cc1ccccc1)NC(=O)OC(C)(C)C)Cn1ccnn1)C(=O)NCC(C)C`, 2700 nM; in that of `C=C(C[C@H](O)[C@H](CC1CCCCC1)NC(=O)C(CCCC)NC(=O)[C@H](Cc1ccccc1)NC(=O)OC(C)(C)C)C(=O)NCC(C)C` (mixture of isomers), 2 nM.
In the case of `C=C(C[C@H](O)[C@H](CC1CCCCC1)NC(=O)C(CCCC)CC(O)[C@H](Cc1ccccc1)NC(=O)OC(C)(C)C)C(=O)NCC(C)C` (stereo not given in full) it was 5.5 nM.
